Calls of active or inactive are those of the source. The calls are words filed in the database; no cut-off is given here.

For data set [1], the system named is MDA-MB-468. Description: Induction of apoptosis in human MDA-MB-468 cells assessed as viable cells at 3 uM after 48 hrs by Annexin-V-FITC/propidium iodide staining based flow cytometric analysis (reference value: 95.5%). Particulars: read-out: Activity. The format is functional. For orientation: Flow cytometry measures light scatter and fluorescence of single cells or particles in a stream.

For the next data set, the system named is A549. Description: Antiproliferative activity against human A549 cells. The format is functional, cell-based.
Data set [2] has as its target T1, Signal transducer and activator of transcription 3 (Homo sapiens, UniProt P40763). Briefly: Inhibition of STAT3 phosphorylation at Ser727 residue in human MDA-MB-231 cells at 3 uM after 3 hrs by Western blotting analysis. It is filed as cell-based. On the technique in general: A western blot detects proteins with antibodies after separation by electrophoresis.
Data set [3] relates to HCC70. Briefly: Effect on total STAT5 level in human HCC70 cells at 0.3 to 3 uM after 3 hrs by Western blotting analysis. It is filed as functional, cell-based. Particulars: dose 0.3-3 µM. The method, boiled down:
(§1)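 Breast cancer cells were treated with vehicle (0.1% DMSO) or compound, then lysed in RIPA with PMSF and phosphatase inhibitors. 20–50 μg protein was run on 8 or 12% SDS-PAGE, blotted to PVDF, blocked in 5% BSA, probed with primary antibodies overnight at 4 °C, then HRP secondaries, with ECL detection.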

Data set [4] in a line: Induction of apoptosis in human MDA231-LM2-4175 cells assessed as necrotic cells at 1 uM after 48 hrs by Annexin-V-FITC/propidium iodide staining based flow cytometric analysis (reference value: 0.531%). The format is functional.
A further data set concerns MDA231-LM2-4175. Description: Inhibition of colony formation in human MDA231-LM2-4175 cells at 0.3 uM after 10 to 15 days by crystal violet staining based assay. To be noted: time 10-15 day. The format is functional, cell-based. The method, boiled down:
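Cells seeded at 0.5×10^3–1×10^3 per well; compound added the next day. Medium and compound renewed every 2–3 days. After about 10–15 days, colonies fixed with 4% paraformaldehyde, stained with crystal violet, scanned and quantified by image analysis. Triplicate.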

Data set [5] concerns the target T1, Signal transducer and activator of transcription 3. Description: Inhibition of STAT3 phosphorylation at Ser727 residue in human HCC70 cells at 3 uM after 3 hrs by Western blotting analysis. It is filed as cell-based.
Data set [6] is described as follows: Antitumor activity against human MDA231-LM2-4175 cells xenografted in mouse assessed as tumor growth inhibition at 5 mg/kg, iv administered once daily for 20 days. It is filed as functional. To be noted: MDA231-LM2-4175, iv, 480 h, time 20 day, read-out: TGI. (Xenograft models place foreign cells or tissue in a host animal.)
Data set [7] has as its system HCC70. Description: Inhibition of cell invasion in human HCC70 cells incubated for 12 hrs by crystal violet staining based transwell assay. It is filed as functional. Particulars: dose 1-3 µM. The method, boiled down:
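Cells seeded at 1.5×10^4–3×10^4 per well in the upper chamber of 8.0 µm pore Transwell inserts and treated with graded compound for 12 h. Non-invading cells removed with cotton. Invaded cells fixed in 4% paraformaldehyde, stained with crystal violet, photographed and counted. Triplicate.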

Data set [8] in a line: Toxicity in mouse xenografted with human MDA-MB-231-4175 cells assessed as morphological change in lung at 5 to 15 mg/kg, […] once daily for 20 days by HE staining based assay. It is filed as organism-based. To be noted: in vivo, iv, 480 h, dose 5-15 mg/kg, time 20 day. The method, boiled down: (§2)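 Female NOD-SCID mice aged 4–5 weeks, given 2×10^6–3×10^6 MDA-MB-231-4175 cells subcutaneously in the flank. At about 100 mm³ tumour volume, randomised n=6/group: vehicle (PBS with 15% Cremophor EL), 5 or 15 mg/kg intraperitoneally daily. Killed at day 20; heart, liver, spleen, lung and kidney collected for morphological examination.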

A short description of data set [9]: Antitumor activity against human MDA231-LM2-4175 cells xenografted in mouse assessed as tumor growth inhibition at 15 mg/kg, iv administered once daily for 20 days. To be noted: MDA231-LM2-4175, iv, 480 h, time 20 day, read-out: TGI. It is filed as functional.
The target in data set [10] is T2, Signal transducer and activator of transcription 5A (Homo sapiens) (UniProt P42229).
T2 sequence (whole entry): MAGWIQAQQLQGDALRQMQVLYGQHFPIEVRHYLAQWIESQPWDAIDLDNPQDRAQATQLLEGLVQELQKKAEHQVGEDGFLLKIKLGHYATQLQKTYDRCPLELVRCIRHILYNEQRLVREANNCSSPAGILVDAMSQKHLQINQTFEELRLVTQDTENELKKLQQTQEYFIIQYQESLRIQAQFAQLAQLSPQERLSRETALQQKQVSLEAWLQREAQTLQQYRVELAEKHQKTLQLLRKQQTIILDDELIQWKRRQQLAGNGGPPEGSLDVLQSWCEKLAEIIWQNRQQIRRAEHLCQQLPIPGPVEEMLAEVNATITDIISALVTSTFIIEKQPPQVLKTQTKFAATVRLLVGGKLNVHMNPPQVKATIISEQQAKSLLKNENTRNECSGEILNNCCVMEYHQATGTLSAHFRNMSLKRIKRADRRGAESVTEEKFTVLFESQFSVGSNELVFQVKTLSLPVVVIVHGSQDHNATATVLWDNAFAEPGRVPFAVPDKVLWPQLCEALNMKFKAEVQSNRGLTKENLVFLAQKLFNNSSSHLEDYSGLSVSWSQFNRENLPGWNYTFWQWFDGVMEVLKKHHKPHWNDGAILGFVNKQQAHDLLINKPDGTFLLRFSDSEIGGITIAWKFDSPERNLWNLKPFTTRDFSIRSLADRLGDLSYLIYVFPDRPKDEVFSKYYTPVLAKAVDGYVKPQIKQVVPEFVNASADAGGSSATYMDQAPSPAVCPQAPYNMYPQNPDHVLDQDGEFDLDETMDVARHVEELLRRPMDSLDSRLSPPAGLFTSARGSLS
Description: Inhibition of STAT5 phosphorylation at Y694 residue in human HCC70 cells at 0.3 to 3 uM after 3 hrs by Western blotting analysis. The format is cell-based. To be noted: dose 0.3-3 µM.

Another data set concerns MGC-803. Description: Antiproliferative activity against human MGC-803 cells. The format is functional, cell-based.
In data set [11] the test system is MDA-MB-468. Description: Induction of apoptosis in human MDA-MB-468 cells assessed as increase in caspase-7 cleavage at 1 uM after 48 hrs by Western blot analysis. It is filed as functional, cell-based. In a few lines:
(§3)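 Cells were treated with vehicle (0.1% DMSO) or compound, then analysed by western blot of RIPA lysates (20–50 μg protein, SDS-PAGE, PVDF) for PARP and cleaved caspase-7, with β-actin as loading control. Three independent experiments.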

Data set [12] is described as follows: Toxicity in mouse xenografted with human MDA-MB-231-4175 cells assessed as morphological change in heart at 5 to 15 mg/kg, […] once daily for 20 days by HE staining based assay. It is filed as organism-based. To be noted: in vivo, iv, 480 h, dose 5-15 mg/kg, time 20 day. In a few lines: as §2
Data set [13] can be described thus: Toxicity in mouse xenografted with human MDA-MB-231-4175 cells assessed as morphological change in spleen at 5 to 15 mg/kg, […] once daily for 20 days by HE staining based assay. It is filed as organism-based. To be noted: in vivo, iv, 480 h, dose 5-15 mg/kg, time 20 day. The method, boiled down:
as §2

The subject of data set [14] is MDA-MB-468. Briefly: Induction of apoptosis in human MDA-MB-468 cells assessed as viable cells at 1 uM after 48 hrs by Annexin-V-FITC/propidium iodide staining based flow cytometric analysis (reference value: 95.5%). To be noted: read-out: Activity. The format is functional.
The subject of data set [15] is HCC70. Briefly: Effect on total STAT3 level in human HCC70 cells at 0.3 to 3 uM measured after 3 hrs by Western blot analysis. It is filed as functional, cell-based. Particulars: dose 0.3-3 µM. In a few lines:
as §1

A further data set has as its system MDA-MB-231. Description: Effect on total STAT1 level in human MDA-MB-231 cells at 0.3 to 3 uM after 3 hrs by Western blotting analysis. It is filed as functional, cell-based. To be noted: dose 0.3-3 µM. In a few lines: as §1
Data set [16] has as its system MDA-MB-468. Description: Induction of apoptosis in human MDA-MB-468 cells assessed as increase in PARP cleavage at 1 uM after 48 hrs by Western blot analysis. It is filed as functional, cell-based. In a few lines:
as §3

T1 sequence (P40763 whole entry): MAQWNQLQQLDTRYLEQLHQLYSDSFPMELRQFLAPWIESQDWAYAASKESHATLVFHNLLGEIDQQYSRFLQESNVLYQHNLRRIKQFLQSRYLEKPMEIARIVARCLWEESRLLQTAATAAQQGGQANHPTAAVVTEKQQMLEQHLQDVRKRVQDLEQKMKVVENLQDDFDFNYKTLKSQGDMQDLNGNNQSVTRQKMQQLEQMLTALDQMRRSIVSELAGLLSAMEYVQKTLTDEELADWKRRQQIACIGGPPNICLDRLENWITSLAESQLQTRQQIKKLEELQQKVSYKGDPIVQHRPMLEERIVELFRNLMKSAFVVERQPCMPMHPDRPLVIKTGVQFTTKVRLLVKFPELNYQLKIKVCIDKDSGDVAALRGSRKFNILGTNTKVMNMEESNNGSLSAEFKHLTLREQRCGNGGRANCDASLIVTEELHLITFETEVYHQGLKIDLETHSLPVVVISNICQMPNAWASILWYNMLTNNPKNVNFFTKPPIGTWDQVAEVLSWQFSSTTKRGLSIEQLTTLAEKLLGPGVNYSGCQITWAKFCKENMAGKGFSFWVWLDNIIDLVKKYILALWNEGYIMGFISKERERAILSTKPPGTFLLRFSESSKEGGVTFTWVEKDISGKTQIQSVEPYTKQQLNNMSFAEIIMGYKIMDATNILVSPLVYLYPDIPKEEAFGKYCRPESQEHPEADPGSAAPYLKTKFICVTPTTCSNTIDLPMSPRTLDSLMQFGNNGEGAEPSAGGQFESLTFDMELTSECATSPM

For the compound `O=C(Cc1c(-c2ccccc2)nc2ccccn12)Nc1ccc2c(c1)S(=O)(=O)C=C2`, the viability at 3 µM with MDA-MB-468 [1] amounted to 38.6%. For the same compound, the values for the IC50 in the data set with A549 and in the data set on MGC-803 were 1100 nM and 1600 nM, respectively. In addition, the inhibition result (in data set [2]; in the data set on MDA231-LM2-4175) was “Active” in each case. Further, the outcome in the data set on HCC70 [3], in the data set with HCC70 [15] and in the data set with MDA-MB-231 was inactive. Besides, the Activity in data set [4] is 1.1%; in [8], “Non-Toxic”; in data set [12] it was “Non-Toxic”; in [13], “Non-Toxic”. Besides, the inhibition result in [5] and in [10] was “inactive” throughout. Further, the inhibition in vivo at 5 mg/kg in data set [6] worked out at 20.1%. Moreover, in the data set with HCC70 [7], the inhibition result is “Dose-Dependent Effect”. In data set [9], the inhibition in vivo at 15 mg/kg came to 40.2%. In addition, the result in the data set with MDA-MB-468 [11] and in the data set on MDA-MB-468 [16] was Active. The viability at 1 µM in the data set on MDA-MB-468 [14] turned out to be 57.9%.

One may read the IC50 as the concentration needed to halve the response being measured.
